Laboratory results as given in PMC11634041 (Nature, 2024).

Columns and labels:
[1] = target: spHCN (R332C background, Alexa-488 labelled, called WT) (Strongylocentrotus purpuratus, UniProt O76977, R332C/M375L); assay: two-electrode voltage clamp, oocytes; assay type: cell-based; details: 100 μM ZD7288; pore blocker control; Alexa-488-labelled channel
human HCN1 (full length) = target: T1, human HCN1 (full length) (Homo sapiens, UniProt O60741); assay: two-electrode voltage clamp, oocytes; assay type: cell-based; details: 30 μM propofol, 20 min incubation; pH 7.4; allosteric inhibitor
T1 sequence (O60741 1-890): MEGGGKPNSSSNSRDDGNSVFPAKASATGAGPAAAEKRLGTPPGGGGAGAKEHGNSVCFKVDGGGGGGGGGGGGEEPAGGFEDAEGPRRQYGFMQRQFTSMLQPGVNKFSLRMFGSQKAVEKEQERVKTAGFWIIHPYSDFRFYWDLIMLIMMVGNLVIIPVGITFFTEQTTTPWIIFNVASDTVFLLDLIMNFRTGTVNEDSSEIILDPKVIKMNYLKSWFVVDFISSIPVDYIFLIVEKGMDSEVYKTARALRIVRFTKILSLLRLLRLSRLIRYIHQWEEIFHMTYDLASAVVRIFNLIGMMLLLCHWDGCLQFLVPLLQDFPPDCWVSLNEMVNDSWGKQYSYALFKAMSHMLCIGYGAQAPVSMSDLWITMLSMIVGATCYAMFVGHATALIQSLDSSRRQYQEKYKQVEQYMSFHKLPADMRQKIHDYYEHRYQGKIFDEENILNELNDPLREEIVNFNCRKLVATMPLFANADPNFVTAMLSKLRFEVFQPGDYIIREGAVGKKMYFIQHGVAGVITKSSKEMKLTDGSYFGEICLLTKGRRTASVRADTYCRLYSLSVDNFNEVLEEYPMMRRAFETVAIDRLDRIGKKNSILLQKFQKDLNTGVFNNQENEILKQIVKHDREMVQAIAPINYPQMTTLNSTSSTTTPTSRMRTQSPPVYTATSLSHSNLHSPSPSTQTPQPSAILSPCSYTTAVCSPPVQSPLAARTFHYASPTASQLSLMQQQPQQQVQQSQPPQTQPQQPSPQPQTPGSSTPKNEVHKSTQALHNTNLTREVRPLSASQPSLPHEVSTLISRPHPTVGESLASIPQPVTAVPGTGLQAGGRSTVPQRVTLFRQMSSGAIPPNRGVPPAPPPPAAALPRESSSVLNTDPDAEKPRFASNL
Summary of the method: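 Full-length human HCN1 RNA (wild type or mutant), made by in vitro transcription, injected into defolliculated Xenopus laevis oocytes. Oocytes stored at 16°C in 1:2 diluted L-15 medium with 2.5% penicillin-streptomycin and 5 mM HEPES pH 7.5. Two-electrode clamp used 3 M KCl-filled electrodes (0.1–0.5 MΩ current, 1–5 MΩ voltage).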

cryo-EM structure = target: the molecule itself; assay: cryo-EM structure

With `CCN(c1ccccc1)c1cc(NC)[n+](C)c(C)n1` [ZD7288] the “two-electrode voltage clamp, oocytes” value [1] was “currents from spHCN M375L channels are blocked by the HCN-channel blocker ZD7288”.

In the case of `CC(C)c1cccc(C(C)C)c1O` [propofol, 2,6-di-iso-propylphenol], the “ΔV1/2 (mV) / I / Iapo (%)” value (human HCN1 (full length)) is reported as −30.9 ± 6.4 mV.

B1: human HCN1EM M305L in lipid nanodiscs (natural protein, UniProt O60741 1-890, looked up)
chain: MEGGGKPNSSSNSRDDGNSVFPAKASATGAGPAAAEKRLGTPPGGGGAGAKEHGNSVCFKVDGGGGGGGGGGGGEEPAGGFEDAEGPRRQYGFMQRQFTSMLQPGVNKFSLRMFGSQKAVEKEQERVKTAGFWIIHPYSDFRFYWDLIMLIMMVGNLVIIPVGITFFTEQTTTPWIIFNVASDTVFLLDLIMNFRTGTVNEDSSEIILDPKVIKMNYLKSWFVVDFISSIPVDYIFLIVEKGMDSEVYKTARALRIVRFTKILSLLRLLRLSRLIRYIHQWEEIFHMTYDLASAVVRIFNLIGMLLLLCHWDGCLQFLVPLLQDFPPDCWVSLNEMVNDSWGKQYSYALFKAMSHMLCIGYGAQAPVSMSDLWITMLSMIVGATCYAMFVGHATALIQSLDSSRRQYQEKYKQVEQYMSFHKLPADMRQKIHDYYEHRYQGKIFDEENILNELNDPLREEIVNFNCRKLVATMPLFANADPNFVTAMLSKLRFEVFQPGDYIIREGAVGKKMYFIQHGVAGVITKSSKEMKLTDGSYFGEICLLTKGRRTASVRADTYCRLYSLSVDNFNEVLEEYPMMRRAFETVAIDRLDRIGKKNSILLQKFQKDLNTGVFNNQENEILKQIVKHDREMVQAALPRESSSVLNTDPDAEKPRFASNL
B1: binds (cryo-EM structure).
